# According to ChEMBL document CHEMBL3259775, “Towards the development of 5-HT₇ ligands combining serotonin-like and arylpiperazine moieties” (Eur J Med Chem, 2014):
# What was measured:
# [1] = biological target: T1, 5-hydroxytryptamine receptor 7 (Homo sapiens, UniProt P34969); assay: Displacement of [3H]5-HT from human 5-HT7 receptor expressed in HEK293 cells after 30 mins by microbeta counting analysis; type: cell-based
# [2] = biological target: T2, 5-hydroxytryptamine receptor 1A (Homo sapiens) (UniProt P08908); assay: Displacement of [3H]-8-OH-DPAT from human recombinant 5-HT1A receptor expressed in HEK293 cells at 1 uM by scintillation counting analysis relative to control; type: cell-based
# T2 sequence (whole entry): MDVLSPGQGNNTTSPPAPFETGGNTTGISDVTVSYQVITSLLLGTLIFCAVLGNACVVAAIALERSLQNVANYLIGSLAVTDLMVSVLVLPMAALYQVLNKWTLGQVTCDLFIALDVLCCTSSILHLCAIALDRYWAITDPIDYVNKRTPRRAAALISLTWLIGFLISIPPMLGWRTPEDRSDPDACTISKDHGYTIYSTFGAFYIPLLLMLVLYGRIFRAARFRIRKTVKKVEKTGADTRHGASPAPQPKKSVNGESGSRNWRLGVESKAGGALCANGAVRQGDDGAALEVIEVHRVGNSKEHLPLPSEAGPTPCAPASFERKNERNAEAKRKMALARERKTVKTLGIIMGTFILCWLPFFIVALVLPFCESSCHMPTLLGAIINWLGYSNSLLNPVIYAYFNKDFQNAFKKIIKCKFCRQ
# [3] = biological target: 5-hydroxytryptamine receptor 1B (Homo sapiens) (UniProt P28222); assay: Binding affinity to recombinant human 5-HT1B receptor expressed in CHO cells at 1 uM by radioligand displacement assay relative to control; type: cell-based
# Sequence of 5-hydroxytryptamine receptor 1B (Homo sapiens) (P28222 whole entry): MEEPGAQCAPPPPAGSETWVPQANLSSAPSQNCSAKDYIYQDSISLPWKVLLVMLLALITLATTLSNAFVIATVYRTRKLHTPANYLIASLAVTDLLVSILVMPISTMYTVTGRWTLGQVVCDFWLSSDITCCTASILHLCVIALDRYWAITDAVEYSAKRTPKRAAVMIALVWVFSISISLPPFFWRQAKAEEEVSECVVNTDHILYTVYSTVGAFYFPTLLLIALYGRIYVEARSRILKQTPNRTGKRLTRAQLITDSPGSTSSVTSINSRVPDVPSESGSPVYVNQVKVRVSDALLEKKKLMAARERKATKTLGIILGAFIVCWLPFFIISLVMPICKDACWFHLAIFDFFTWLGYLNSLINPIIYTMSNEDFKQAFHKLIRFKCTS
# [4] = biological target: 5-hydroxytryptamine receptor 1D (Rattus norvegicus) (UniProt P28565); assay: Binding affinity to rat recombinant 5-HT1D receptor expressed in CHO cells at 1 uM by radioligand displacement assay relative to control; type: cell-based
# Sequence of 5-hydroxytryptamine receptor 1D (Rattus norvegicus) (P28565 whole entry): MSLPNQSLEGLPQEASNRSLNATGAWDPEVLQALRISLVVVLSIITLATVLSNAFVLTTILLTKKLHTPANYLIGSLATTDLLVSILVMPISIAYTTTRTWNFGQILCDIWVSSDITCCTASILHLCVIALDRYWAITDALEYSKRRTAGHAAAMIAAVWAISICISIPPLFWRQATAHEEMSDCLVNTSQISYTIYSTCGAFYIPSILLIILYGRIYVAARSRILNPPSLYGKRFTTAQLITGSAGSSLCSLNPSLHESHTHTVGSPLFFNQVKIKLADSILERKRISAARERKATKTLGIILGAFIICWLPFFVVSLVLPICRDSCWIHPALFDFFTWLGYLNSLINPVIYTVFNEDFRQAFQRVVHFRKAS
# [5] = biological target: 5-hydroxytryptamine receptor 2A (Homo sapiens) (UniProt P28223); assay: Binding affinity to human recombinant 5-HT2A receptor expressed in HEK293 cells at 1 uM by radioligand displacement assay relative to control; type: cell-based
# Sequence of 5-hydroxytryptamine receptor 2A (Homo sapiens) (P28223 whole entry): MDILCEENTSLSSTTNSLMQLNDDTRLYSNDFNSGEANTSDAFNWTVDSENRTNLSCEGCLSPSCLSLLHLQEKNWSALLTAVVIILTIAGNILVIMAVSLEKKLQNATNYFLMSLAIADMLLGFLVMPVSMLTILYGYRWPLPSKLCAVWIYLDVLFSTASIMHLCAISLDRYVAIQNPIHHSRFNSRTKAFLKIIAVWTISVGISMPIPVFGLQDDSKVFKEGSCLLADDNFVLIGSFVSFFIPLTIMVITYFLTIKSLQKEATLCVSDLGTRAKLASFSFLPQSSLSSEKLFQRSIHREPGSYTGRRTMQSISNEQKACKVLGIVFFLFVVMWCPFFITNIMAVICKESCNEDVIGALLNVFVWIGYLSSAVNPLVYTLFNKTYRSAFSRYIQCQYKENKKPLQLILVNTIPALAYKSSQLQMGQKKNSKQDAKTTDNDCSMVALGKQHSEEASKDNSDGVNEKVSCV
# [6] = biological target: 5-hydroxytryptamine receptor 2B (Homo sapiens) (UniProt P41595); assay: Binding affinity to human recombinant 5-HT2B receptor expressed in CHO cells at 1 uM by radioligand displacement assay relative to control; type: cell-based
# Sequence of 5-hydroxytryptamine receptor 2B (Homo sapiens) (P41595 whole entry): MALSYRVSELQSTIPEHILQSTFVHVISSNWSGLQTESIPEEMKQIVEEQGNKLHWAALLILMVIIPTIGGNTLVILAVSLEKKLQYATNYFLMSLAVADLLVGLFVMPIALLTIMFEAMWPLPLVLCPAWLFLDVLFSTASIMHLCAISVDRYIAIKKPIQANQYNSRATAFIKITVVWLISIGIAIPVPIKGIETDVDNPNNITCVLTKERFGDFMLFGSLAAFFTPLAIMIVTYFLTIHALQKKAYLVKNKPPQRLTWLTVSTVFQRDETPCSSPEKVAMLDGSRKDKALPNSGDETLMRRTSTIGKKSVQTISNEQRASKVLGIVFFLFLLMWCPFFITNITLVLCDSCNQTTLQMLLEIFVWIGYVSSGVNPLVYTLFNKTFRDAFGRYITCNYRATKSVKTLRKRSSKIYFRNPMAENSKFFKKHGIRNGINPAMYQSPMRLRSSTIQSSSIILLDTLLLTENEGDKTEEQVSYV
# [7] = biological target: T3, 5-hydroxytryptamine receptor 2C (Homo sapiens) (UniProt P28335); assay: Binding affinity to human recombinant 5-HT2C receptor expressed in HEK293 cells at 1 uM after 30 mins by radioligand displacement assay relative to control; type: cell-based
# T3 sequence (whole entry): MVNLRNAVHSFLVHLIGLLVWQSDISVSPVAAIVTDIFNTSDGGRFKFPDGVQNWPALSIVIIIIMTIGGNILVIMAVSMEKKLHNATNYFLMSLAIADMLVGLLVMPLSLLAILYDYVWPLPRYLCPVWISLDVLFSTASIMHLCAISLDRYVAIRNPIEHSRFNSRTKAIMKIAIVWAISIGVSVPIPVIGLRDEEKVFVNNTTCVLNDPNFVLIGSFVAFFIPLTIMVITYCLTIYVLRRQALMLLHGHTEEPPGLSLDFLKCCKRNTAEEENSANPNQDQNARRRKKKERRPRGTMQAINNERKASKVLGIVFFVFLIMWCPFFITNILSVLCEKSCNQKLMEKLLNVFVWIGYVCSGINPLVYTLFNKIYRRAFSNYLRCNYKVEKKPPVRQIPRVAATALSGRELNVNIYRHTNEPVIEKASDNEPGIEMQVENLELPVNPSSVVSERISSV
# [8] = biological target: T4, 5-hydroxytryptamine receptor 3A (Homo sapiens) (UniProt P46098); assay: Binding affinity to human 5-HT3 receptor at 1 uM by radioligand displacement assay relative to control
# T4 sequence (whole entry): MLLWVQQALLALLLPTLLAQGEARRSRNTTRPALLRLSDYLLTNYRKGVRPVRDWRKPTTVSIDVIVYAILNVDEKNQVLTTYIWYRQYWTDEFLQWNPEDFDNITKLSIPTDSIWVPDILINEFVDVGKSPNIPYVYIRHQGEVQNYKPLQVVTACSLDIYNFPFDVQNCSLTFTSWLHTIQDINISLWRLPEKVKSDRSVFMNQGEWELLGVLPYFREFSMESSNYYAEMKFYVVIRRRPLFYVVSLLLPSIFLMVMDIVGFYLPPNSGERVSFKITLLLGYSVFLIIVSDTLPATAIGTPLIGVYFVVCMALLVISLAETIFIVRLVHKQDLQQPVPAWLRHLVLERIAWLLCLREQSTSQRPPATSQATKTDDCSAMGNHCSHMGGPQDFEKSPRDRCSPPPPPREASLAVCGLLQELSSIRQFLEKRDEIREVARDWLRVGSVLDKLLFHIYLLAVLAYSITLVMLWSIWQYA
# [9] = biological target: 5-hydroxytryptamine receptor 4 (Homo sapiens) (UniProt Q13639); assay: Binding affinity to human recombinant 5-HT4E receptor expressed in CHO cells at 1 uM after 30 mins by radioligand displacement assay relative to control; type: cell-based
# Sequence of 5-hydroxytryptamine receptor 4 (Homo sapiens) (Q13639 whole entry): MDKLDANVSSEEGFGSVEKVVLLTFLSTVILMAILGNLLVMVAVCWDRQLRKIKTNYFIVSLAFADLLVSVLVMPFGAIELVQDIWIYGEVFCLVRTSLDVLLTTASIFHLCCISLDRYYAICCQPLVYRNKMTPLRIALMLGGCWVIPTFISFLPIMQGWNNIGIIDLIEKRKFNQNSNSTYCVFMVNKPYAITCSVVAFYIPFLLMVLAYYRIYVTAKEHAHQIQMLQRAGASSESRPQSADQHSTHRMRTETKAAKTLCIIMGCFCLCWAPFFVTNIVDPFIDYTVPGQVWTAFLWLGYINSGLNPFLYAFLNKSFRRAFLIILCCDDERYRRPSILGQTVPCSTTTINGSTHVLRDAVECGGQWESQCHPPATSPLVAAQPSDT
# [10] = biological target: 5-hydroxytryptamine receptor 5A (Homo sapiens) (UniProt P47898); assay: Displacement of [3H]LSD from human recombinant 5-HT5A receptor expressed in HEK293 cells at 1 uM after 120 mins by scintillation counting analysis relative to control; type: cell-based
# Sequence of 5-hydroxytryptamine receptor 5A (Homo sapiens) (P47898 whole entry): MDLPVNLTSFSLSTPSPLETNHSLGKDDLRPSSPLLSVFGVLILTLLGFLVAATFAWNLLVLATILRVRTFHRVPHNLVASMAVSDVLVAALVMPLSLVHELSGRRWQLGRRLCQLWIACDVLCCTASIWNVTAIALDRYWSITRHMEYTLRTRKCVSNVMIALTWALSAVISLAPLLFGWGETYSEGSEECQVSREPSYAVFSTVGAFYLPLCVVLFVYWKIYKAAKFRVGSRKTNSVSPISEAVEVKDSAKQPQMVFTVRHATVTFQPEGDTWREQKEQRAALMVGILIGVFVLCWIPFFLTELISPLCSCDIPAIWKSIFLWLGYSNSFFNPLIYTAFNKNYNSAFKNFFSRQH
# [11] = biological target: 5-hydroxytryptamine receptor 6 (Homo sapiens) (UniProt P50406); assay: Binding affinity to human recombinant 5-HT6 receptor expressed in CHO cells at 1 uM after 30 mins by radioligand displacement assay relative to control; type: cell-based
# Sequence of 5-hydroxytryptamine receptor 6 (Homo sapiens) (P50406 whole entry): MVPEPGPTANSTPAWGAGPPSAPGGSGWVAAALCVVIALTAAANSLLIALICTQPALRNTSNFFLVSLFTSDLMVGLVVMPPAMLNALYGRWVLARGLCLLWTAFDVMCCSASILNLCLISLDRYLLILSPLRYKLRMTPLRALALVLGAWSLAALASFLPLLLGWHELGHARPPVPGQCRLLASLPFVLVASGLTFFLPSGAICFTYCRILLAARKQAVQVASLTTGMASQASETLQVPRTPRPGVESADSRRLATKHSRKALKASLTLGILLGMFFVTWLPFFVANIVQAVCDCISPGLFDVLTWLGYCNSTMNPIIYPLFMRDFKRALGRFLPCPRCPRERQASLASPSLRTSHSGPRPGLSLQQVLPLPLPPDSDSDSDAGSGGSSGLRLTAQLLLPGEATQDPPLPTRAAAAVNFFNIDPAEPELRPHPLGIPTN
# [12] = biological target: T1, 5-hydroxytryptamine receptor 7; assay: Binding affinity to human recombinant 5-HT7 receptor expressed in CHO cells after 30 mins by radioligand displacement assay; type: cell-based
# In short: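 Membranes from receptor-expressing cells harvested at 80% confluence, homogenised and pelleted at 48,000 × g for 90 min, then protein-quantified by Bradford. Competition with 5 nmol/L [3H]5-HT and test compound for 30 min at 25 °C in 50 mM Tris-HCl pH 7.4 containing pargyline, 4 mmol/L CaCl2 and 0.05% ascorbic acid. Non-specific binding measured with excess cold 5-HT; bound radioligand separated by filtration. Ki derived from IC50 by Cheng-Prusoff; mean of four determinations in duplicate.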
# [13] = biological target: T1, 5-hydroxytryptamine receptor 7; assay: Displacement of [3H]5-HT from human 5-HT7 receptor expressed in HEK293 cells at 10^-5 mol/L after 30 mins by microbeta counting analysis; type: cell-based
# In short: (§1)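 Membranes incubated 30 min at 25 °C with 5 nmol/L [3H]5-HT in 50 mM Tris-HCl pH 7.4 containing pargyline, CaCl2 and ascorbic acid, with the test compound at a single fixed concentration. Non-specific binding with 100 µM cold 5-HT; separation by filtration; result reported as % displacement.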
# [14] = biological target: T1, 5-hydroxytryptamine receptor 7; assay: Displacement of [3H]5-HT from human 5-HT7 receptor expressed in HEK293 cells at 10^-6 mol/L after 30 mins by microbeta counting analysis; type: cell-based; in short: as §1
# [15] = biological target: T1, 5-hydroxytryptamine receptor 7; assay: Antagonist activity at human 5-HT7 receptor expressed in CHO cells assessed as residual 5-HT-stimulated cAMP accumulation at 1 uM relative to control
# [16] = biological target: T1, 5-hydroxytryptamine receptor 7; assay: Antagonist activity at human 5-HT7 receptor expressed in CHO cells assessed as inhibition of 5-HT-stimulated cAMP accumulation by Cheng-Prusoff method; type: functional, cell-based
# [17] = biological target: T1, 5-hydroxytryptamine receptor 7; assay: Displacement of [3H]5-HT from human 5-HT7 receptor expressed in HEK293 cells at 10^-7 mol/L after 30 mins by microbeta counting analysis; type: cell-based
# T1 sequence (P34969 whole entry): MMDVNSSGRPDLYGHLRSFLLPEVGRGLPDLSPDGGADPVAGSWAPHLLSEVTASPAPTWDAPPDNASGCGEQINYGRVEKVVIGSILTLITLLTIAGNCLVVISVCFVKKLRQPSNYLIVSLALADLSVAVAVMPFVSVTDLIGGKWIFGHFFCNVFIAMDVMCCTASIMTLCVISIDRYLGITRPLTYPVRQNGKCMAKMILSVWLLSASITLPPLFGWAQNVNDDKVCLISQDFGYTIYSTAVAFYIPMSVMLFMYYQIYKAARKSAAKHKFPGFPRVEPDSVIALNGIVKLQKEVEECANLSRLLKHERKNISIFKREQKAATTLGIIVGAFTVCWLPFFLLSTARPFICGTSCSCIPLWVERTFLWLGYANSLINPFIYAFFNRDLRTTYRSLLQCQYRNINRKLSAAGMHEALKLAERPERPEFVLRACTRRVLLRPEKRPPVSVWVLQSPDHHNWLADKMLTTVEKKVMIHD
smiles,measurement,setting,value
Oc1ccc2[nH]cc(CCN3CCN(c4cccc5ccccc45)CC3)c2c1,Ki,[1],11.6 nM
same,inhibition,[2],100%
same,inhibition,[3],74%
same,inhibition,[4],99%
same,inhibition,[5],100%
same,inhibition,[6],98%
same,inhibition,[7],98%
same,inhibition,[8],15%
same,inhibition,[9],7%
same,inhibition,[10],94%
same,inhibition,[11],76%
same,Ki,[12],11.6 nM
CN(CCCCCCN1CCN(c2cccc(C(F)(F)F)c2)CC1)c1cccc(O)c1,Ki,[1],95.6 nM
Oc1cccc(OCCN2CCN(c3ccccc3)CC2)c1,inhibition,[13],42%
same,inhibition,[14],21%
CN(CCCN1CCN(c2ccccc2)CC1)c1cccc(F)c1,Ki,[1],112 nM
O=S(=O)(c1ccccc1)N(CCCN1CCN(c2ccccc2)CC1)c1cccc(O)c1,Ki,[1],12.1 nM
CN(CCCN1CCN(c2cccc3ccccc23)CC1)c1cccc(O)c1,Ki,[1],2.9 nM
CN(CCCN1CCN(c2ccccc2)CC1)c1cccc(Br)c1,Ki,[1],161 nM
CN(CCCCCCN1CCN(c2ccccc2)CC1)c1cccc(O)c1,Ki,[1],12 nM
same,% serotonin response,[15],56%
Cc1cccc(N(C)CCCN2CCN(c3ccccc3)CC2)c1,Ki,[1],84.8 nM
CCCN(CCCN1CCN(c2ccccc2)CC1)c1cccc(O)c1,Ki,[1],20.8 nM
CCN(CCCCCCN1CCN(c2ccccc2)CC1)c1cccc(O)c1,Ki,[1],191 nM
CCc1[nH]c2ccc(O)cc2c1CCN1CCN(c2cccc3ccccc23)CC1,Ki,[1],6.6 nM
CN(CCCCCCN1CCN(c2ccnc3cc(Cl)ccc23)CC1)c1cccc(O)c1,inhibition,[13],74%
same,inhibition,[14],28%
CN1C[C@@H](NS(=O)(=O)N(C)C)C[C@@H]2c3cccc4c3c(cn4C)C[C@H]21,Kb,[16],16 nM
CN(CCCCCN1CCN(c2ccccc2)CC1)c1cccc(O)c1,Ki,[1],16.7 nM
same,% serotonin response,[15],69%
Oc1ccc2[nH]cc(CCN3CCN(c4cccc(-c5ccccc5)c4)CC3)c2c1,inhibition,[13],88%
same,inhibition,[14],42%
Oc1cccc(N(CCCN2CCN(c3ccccc3)CC2)Cc2ccccc2)c1,Ki,[1],92.5 nM
CN(CCCN1CCC(N(c2ccccc2)c2ccccc2)CC1)c1cccc(O)c1,Ki,[1],310 nM
O=Cc1cccc(NCCCN2CCN(c3ccccc3)CC2)c1,Ki,[1],13.2 nM
CN(CCCN1CCN(c2ccccc2)CC1)c1cccc(NS(C)(=O)=O)c1,Ki,[1],39.6 nM
OCc1cccc(NCCCN2CCN(c3ccccc3)CC2)c1,Ki,[1],109 nM
CN(CCCN1CCN(c2ccc3ccccc3c2)CC1)c1cccc(O)c1,Ki,[1],434 nM
CN(CCCN1CCC(c2ccccc2)(c2ccccc2)CC1)c1cccc(O)c1,Ki,[1],242 nM
COC(=O)c1cccc(NCCCN2CCN(c3ccccc3)CC2)c1,Ki,[1],77.9 nM
CCCCN1CCN(CCc2c[nH]c3ccc(O)cc23)CC1,inhibition,[17],-9%
Oc1ccc2[nH]cc(CCN3CCN(c4ccccc4)CC3)c2c1,Ki,[1],63.1 nM
same,inhibition,[2],95%
same,inhibition,[3],11%
same,inhibition,[4],60%
same,inhibition,[5],97%
same,inhibition,[6],98%
same,inhibition,[7],66%
same,inhibition,[8],1%
same,inhibition,[9],17%
same,inhibition,[10],56%
same,inhibition,[11],18%
same,Ki,[12],63.1 nM
CN(CCCN1CCN(c2ccccc2)CC1)c1cccc(Cl)c1,Ki,[1],179 nM
CN(CCCCCCN1CCC(c2ccccc2)CC1)c1cccc(O)c1,Ki,[1],226 nM
Oc1cccc(NCCN2CCN(c3ccccc3)CC2)c1,Ki,[1],252 nM
CN(CCCCCCN1CCN(c2cccc3ccccc23)CC1)c1cccc(O)c1,Ki,[1],39.4 nM
CN(C(=O)CCCCCN1CCN(c2cccc3ccccc23)CC1)c1cccc(O)c1,Ki,[1],8.1 nM
same,inhibition,[2],99%
same,inhibition,[3],69%
same,inhibition,[4],100%
same,inhibition,[5],99%
same,inhibition,[6],101%
same,inhibition,[7],98%
same,inhibition,[8],6%
same,inhibition,[9],16%
same,inhibition,[10],70%
same,inhibition,[11],71%
same,Ki,[12],8.1 nM
NC(=O)c1cccc(NCCCN2CCN(c3ccccc3)CC2)c1,Ki,[1],63.3 nM
Oc1ccc2[nH]cc(CCN3CCN(C4CCCC4)CC3)c2c1,inhibition,[17],1%
Oc1cccc(CCCCN2CCN(c3ccccc3)CC2)c1,Ki,[1],3.1 nM
Cc1[nH]c2ccc(O)cc2c1CCN1CCN(c2cccc3ccccc23)CC1,Ki,[1],12.8 nM
Oc1cccc(N(CCCCCCN2CCN(c3ccccc3)CC2)Cc2ccccc2)c1,Ki,[1],138 nM
Oc1cccc(CCCN2CCN(c3ccccc3)CC2)c1,Ki,[1],40 nM
CN(CCN1CCN(c2ccccc2)CC1)c1cccc(NS(C)(=O)=O)c1,Ki,[1],57 nM
same,% serotonin response,[15],48%
Oc1cccc(NCCCN2CCN(c3ccccc3)CC2)c1,Ki,[1],10.1 nM
CN(CCN1CCN(c2ccccc2)CC1)c1cccc(N)c1,inhibition,[13],85%
same,inhibition,[14],40%
Oc1cccc(N(CCCN2CCN(c3ccccc3)CC2)c2ccccc2)c1,Ki,[1],90.1 nM
CC(=O)Nc1cccc(N(C)CCCN2CCN(c3ccccc3)CC2)c1,Ki,[1],161 nM
CN(CCN1CCN(c2ccccc2)CC1)c1cccc([N+](=O)[O-])c1,Ki,[1],332 nM
CN(CCN1CCN(Cc2ccccc2)CC1)c1cccc(O)c1,inhibition,[13],82%
same,inhibition,[14],42%
CN(CCCN1CCN(c2ccccc2)CC1)c1cccc(O)c1,Ki,[1],20 nM
same,inhibition,[2],101%
same,inhibition,[3],9%
same,inhibition,[4],18%
same,inhibition,[5],79%
same,inhibition,[6],75%
same,inhibition,[7],42%
same,inhibition,[8],5%
same,inhibition,[9],-5%
same,inhibition,[10],49%
same,inhibition,[11],21%
same,Ki,[12],20 nM
same,% serotonin response,[15],49%
Oc1cccc2c1CC(N1CCN(c3ccccc3)CC1)CC2 (racemic),Ki,[1],81.4 nM
CN(CCN1CCN(c2ccccc2)CC1)c1cccc(O)c1,Ki,[1],161 nM
Oc1ccc2[nH]cc(CCN3CCN(c4ccc(-c5ccccc5)cc4)CC3)c2c1,inhibition,[13],32%
same,inhibition,[17],10%
